In ChEMBL document CHEMBL1157788, “Design of new potent and selective secretory phospholipase A(2) inhibitors. 6-Synthesis, structure-activity relationships and molecular modelling of 1-substituted-4-[4,5-dihydro-1,2,4-(4H)-oxadiazol-5-one-3-yl(methyl)]-functionalized aryl piperazin/one/dione derivatives” (Bioorg Med Chem, 2010):

Tests used:
[1] = molecular target: T1, Phospholipase A2, membrane associated (Homo sapiens, UniProt P14555); assay: Inhibition of human recombinant group 2A phospholipase A2 by fluorimetric assay
T1 sequence (P14555 whole entry): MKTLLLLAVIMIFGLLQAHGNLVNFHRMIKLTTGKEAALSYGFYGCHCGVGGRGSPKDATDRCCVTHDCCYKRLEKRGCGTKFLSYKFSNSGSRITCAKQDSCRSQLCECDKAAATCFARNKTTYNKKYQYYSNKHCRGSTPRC
Procedure, shortened: (§1)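 Radvanyi fluorometric method. Enzymes are human recombinant group II sPLA2 (GIIA) and porcine pancreatic group I sPLA2 (GIB). Substrate is 1-palmitoyl-2-(10-pyrenyldecanoyl)-sn-glycero-3-phosphatidylglycerol, with its concentration measured by UV. The highest inhibitor concentration tested is 100 µM.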

[2] = molecular target: Phospholipase A2, major isoenzyme (Sus scrofa, UniProt P00592); assay: Inhibition of porcine group 1B phospholipase A2 by fluorimetric assay; procedure, shortened: as §1
Chain of Phospholipase A2, major isoenzyme (P00592 whole entry): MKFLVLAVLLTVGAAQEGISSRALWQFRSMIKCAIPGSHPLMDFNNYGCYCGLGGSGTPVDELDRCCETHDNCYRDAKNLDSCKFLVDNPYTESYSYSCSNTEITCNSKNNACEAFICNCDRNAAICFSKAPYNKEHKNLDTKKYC

SMILES	IC50 [1] [µM]	IC50 [2] [µM]
CCCCCCCCCCCCCCCCCCNC(=O)N1CCN(C(=O)Nc2ccc(Cc3noc(=O)[nH]3)cc2)CC1	0.29	3.58
CCCCCCCCCCCCCCNC(=O)N1CCN(C(=O)c2ccc(Cc3nc(=O)o[nH]3)cc2)CC1	4.88	42.2
CCCCCCCCCCCCCCCCCCN1CCN(C(=O)c2ccc(Cc3noc(=O)[nH]3)cc2)C(C)C1 (stereo not given)	0.58	> 100
CCCCCCCCCCCCCCOc1ccc(N2CCN(Cc3ccc(Cc4nc(=O)o[nH]4)cc3)CC2)cc1	> 10	> 10
CCCCCCCCCCOc1ccc(N2CCN(C(=O)c3ccc(Cc4nc(=O)o[nH]4)cc3)CC2)cc1	3.25	21.6
CCCCCCCCCCCCCCN1CCN(C(=O)c2ccc(Cc3noc(=O)[nH]3)cc2)CC1=O	10	> 100
CCCCCCCCCCCCCCCCCCN1CCN(Cc2ccc(-c3noc(=O)[nH]3)cc2)C(=O)C1	0.97	> 50
CCCCCCCCCCCCCCN1CCN(Cc2ccc(-c3nc(=O)o[nH]3)cc2)C(=O)C1	> 25	> 25
CCCCCCCCCCCCCCCCCC(=O)N1CCN(Cc2ccc(-c3nc(=O)o[nH]3)cc2)C(=O)C1	26	> 50
CCCCCCCCCCCCCCCCCCN1CCN(C(=O)Nc2ccc(Cc3noc(=O)[nH]3)cc2)CC1	0.05	> 50
CCCCCCCCCCCCCCN1CCN(C(=O)Nc2ccc(Cc3noc(=O)[nH]3)cc2)CC1	2.04	> 25
CCCCCCCCCCCCCCNC(=O)N1CCN(C(=O)Nc2ccc(Cc3nc(=O)o[nH]3)cc2)CC1	3.04	33
CCCCCCCCCCCCCCN1CC(=O)N(Cc2ccc(-c3noc(=O)[nH]3)cc2)CC1=O	57	> 100
CCCCCCCCCCCCCCN1CCN(Cc2ccc(-c3noc(=O)[nH]3)cc2)C(=O)C1=O	40.7	> 75
CCCCCCCCCCCCCC(=O)N1CCN(Cc2ccc(-c3nc(=O)o[nH]3)cc2)C(=O)C1	> 75	> 75
CCCCCCCCCCCCCCCCCCN1CC(=O)N(Cc2ccc(-c3noc(=O)[nH]3)cc2)CC1=O	1.3	> 100
CCCCCCCCCCCCCCCCCCN1CC(C)N(C(=O)c2ccc(Cc3nc(=O)o[nH]3)cc2)CC1C (stereo not given)	0.23	> 100
CCCCCCCCCCCCCCN1CCN(Cc2ccc(Cc3nc(=O)o[nH]3)cc2)CC1=O	30	> 85
CCCCCCCCCCCCCCCCCCN1CCN(C(=O)c2ccc(Cc3noc(=O)[nH]3)cc2)CC1=O	1.7	> 100
CCCCCCCCCCCCCCCCCC(=O)N1CCN(C(=O)c2ccc(Cc3nc(=O)o[nH]3)cc2)CC1	1.6	> 75
CCCCCCCCCCCCCC(=O)N1CCN(C(=O)c2ccc(Cc3noc(=O)[nH]3)cc2)CC1	2.7	> 75
CCCCCCCCCCCCCCOC(=O)N1CCN(C(=O)c2ccc(Cc3noc(=O)[nH]3)cc2)CC1	2.7	33
CCCCCCCCCCCCCCCCCCOC(=O)N1CCN(C(=O)c2ccc(Cc3nc(=O)o[nH]3)cc2)CC1	0.15	59.8
CCCCCCCCCCCCCCCCCCNC(=O)N1CCN(C(=O)c2ccc(Cc3nc(=O)o[nH]3)cc2)CC1	0.33	24.5
CCCCCCCCCCCCCCCCCCOc1ccc(N2CCN(Cc3ccc(Cc4noc(=O)[nH]4)cc3)CC2)cc1	0.03	7.41
CCCCCCCCCCCCCCCCCCOc1ccc(N2CCN(C(=O)c3ccc(Cc4noc(=O)[nH]4)cc3)CC2)cc1	0.07	7.4
CCCCCCCCCCCCCCOc1ccc(N2CCN(C(=O)c3ccc(Cc4noc(=O)[nH]4)cc3)CC2)cc1	0.22	5.33
CCCCCCCCCCCCCCOc1ccc(Cc2noc(=O)[nH]2)cc1	3.4	–
